Results as given in ChEMBL document CHEMBL1177639, “Synthesis and biological evaluation of 5-substituted and 4,5-disubstituted-2-arylamino oxazole TRPV1 antagonists” (Bioorg Med Chem, 2010).
Each block holds one molecule with its values, some of them ahead of it.

What was measured:
[1] = target: Transient receptor potential cation channel subfamily V member 1 (Homo sapiens, UniProt Q8NER1); assay: Antagonist activity at human recombinant TRPV1 receptor expressed in human 1321 cells assessed as inhibition of capsaicin-induced in intracellular calcium levels by FLIPR assay; assay type: functional, cell-based
Transient receptor potential cation channel subfamily V member 1, sequence (Q8NER1 whole entry): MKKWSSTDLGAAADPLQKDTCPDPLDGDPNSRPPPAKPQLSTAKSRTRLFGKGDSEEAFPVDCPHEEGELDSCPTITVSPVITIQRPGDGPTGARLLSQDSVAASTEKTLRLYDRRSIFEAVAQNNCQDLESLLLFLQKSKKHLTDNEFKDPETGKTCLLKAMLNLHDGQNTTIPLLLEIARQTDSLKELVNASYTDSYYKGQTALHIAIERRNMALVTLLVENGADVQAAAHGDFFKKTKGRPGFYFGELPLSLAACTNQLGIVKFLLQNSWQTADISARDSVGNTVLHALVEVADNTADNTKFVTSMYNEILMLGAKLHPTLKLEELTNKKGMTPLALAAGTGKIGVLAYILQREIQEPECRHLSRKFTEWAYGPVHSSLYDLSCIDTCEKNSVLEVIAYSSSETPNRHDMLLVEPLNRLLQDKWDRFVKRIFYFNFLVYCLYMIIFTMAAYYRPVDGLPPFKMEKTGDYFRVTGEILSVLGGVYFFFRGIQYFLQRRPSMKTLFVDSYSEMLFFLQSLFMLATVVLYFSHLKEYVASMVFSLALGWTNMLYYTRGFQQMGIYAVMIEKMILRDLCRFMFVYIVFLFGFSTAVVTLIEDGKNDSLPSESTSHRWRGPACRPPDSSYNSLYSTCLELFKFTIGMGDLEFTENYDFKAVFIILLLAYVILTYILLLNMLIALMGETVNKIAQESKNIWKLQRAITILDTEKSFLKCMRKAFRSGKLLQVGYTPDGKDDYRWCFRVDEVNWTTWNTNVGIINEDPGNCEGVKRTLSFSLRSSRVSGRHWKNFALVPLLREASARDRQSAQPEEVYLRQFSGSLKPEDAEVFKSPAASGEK

[2] = Ratio of drug level in brain to plasma in rat at 10 umol/kg, iv and po; assay type: ADME, organism-based; conditions: read-out: BPR
[3] = Terminal phase volume of distribution […] in rat at 10 umol/kg, iv; assay type: ADME, organism-based; conditions: in vivo, read-out: Vbeta
Method in brief: (§1)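 Rat pharmacokinetics after 10 µmol/kg dosing, three animals per group for each of the iv and oral routes. Parameters reported are Vb (iv), CLp, t1/2 (iv), oral Cmax and oral bioavailability.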

[4] = Plasma clearance in rat at 10 umol/kg, iv and po; assay type: ADME, organism-based; method in brief: as §1
[5] = Half life in rat at 10 umol/kg, iv; assay type: ADME, organism-based; conditions: in vivo; method in brief: as §1
[6] = Cmax in rat at 10 umol/kg, po; assay type: ADME, organism-based; parameters: dose 10 umol/kg, route oral; conditions: in vivo; method in brief: as §1
[7] = Bioavailability in rat at 10 umol/kg, po; assay type: ADME, organism-based; conditions: in vivo; method in brief: as §1
[8] = target: T1, Transient receptor potential cation channel subfamily V member 2 (Rattus norvegicus, UniProt Q9WUD2); assay: Antagonist activity at rat TRPV2 receptor; assay type: functional
T1 sequence (Q9WUD2 whole entry): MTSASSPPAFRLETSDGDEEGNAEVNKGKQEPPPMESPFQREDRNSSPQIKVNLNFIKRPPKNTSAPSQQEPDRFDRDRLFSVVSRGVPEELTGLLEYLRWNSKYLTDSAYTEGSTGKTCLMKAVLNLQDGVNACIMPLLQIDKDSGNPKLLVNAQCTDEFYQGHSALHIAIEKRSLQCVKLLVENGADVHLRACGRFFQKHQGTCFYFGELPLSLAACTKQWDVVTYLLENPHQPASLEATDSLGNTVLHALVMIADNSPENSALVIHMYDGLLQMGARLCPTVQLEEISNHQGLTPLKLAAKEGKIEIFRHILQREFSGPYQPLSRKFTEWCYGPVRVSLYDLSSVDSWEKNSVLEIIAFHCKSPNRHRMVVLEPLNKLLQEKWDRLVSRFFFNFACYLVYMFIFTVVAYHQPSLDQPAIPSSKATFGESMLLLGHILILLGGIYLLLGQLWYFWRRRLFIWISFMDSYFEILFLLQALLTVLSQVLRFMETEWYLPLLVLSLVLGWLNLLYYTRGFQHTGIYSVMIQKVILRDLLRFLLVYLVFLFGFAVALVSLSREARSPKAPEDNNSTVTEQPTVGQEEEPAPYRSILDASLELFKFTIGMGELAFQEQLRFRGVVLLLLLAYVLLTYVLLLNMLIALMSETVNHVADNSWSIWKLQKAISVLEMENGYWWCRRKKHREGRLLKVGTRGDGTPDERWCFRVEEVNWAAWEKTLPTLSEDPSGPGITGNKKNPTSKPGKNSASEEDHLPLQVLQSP

[9] = target: T2, Transient receptor potential cation channel subfamily V member 3 (Homo sapiens, UniProt Q8NET8); assay: Antagonist activity at human TRPV3 receptor; assay type: functional
T2 sequence (Q8NET8 whole entry): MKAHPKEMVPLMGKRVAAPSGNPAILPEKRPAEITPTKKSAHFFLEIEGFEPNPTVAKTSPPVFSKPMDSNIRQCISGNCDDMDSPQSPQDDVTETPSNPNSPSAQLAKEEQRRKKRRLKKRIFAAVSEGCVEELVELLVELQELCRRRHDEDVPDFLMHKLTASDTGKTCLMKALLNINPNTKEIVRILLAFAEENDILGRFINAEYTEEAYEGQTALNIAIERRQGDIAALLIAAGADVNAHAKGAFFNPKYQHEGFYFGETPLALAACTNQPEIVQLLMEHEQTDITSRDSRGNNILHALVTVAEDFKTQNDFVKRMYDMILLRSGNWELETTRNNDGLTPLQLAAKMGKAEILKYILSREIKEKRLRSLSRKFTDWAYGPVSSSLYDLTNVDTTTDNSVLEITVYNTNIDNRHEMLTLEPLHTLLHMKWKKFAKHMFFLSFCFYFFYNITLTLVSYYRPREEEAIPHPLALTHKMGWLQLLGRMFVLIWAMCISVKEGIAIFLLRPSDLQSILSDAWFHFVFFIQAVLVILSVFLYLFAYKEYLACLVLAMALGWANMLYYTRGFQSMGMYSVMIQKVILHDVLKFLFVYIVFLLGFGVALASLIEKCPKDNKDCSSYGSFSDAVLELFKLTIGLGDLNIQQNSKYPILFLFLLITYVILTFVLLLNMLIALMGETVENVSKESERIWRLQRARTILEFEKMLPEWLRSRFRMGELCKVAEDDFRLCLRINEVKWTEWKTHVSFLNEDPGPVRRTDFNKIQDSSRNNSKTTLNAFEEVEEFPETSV

[10] = target: Transient receptor potential cation channel subfamily V member 4 (Homo sapiens, UniProt Q9HBA0); assay: Antagonist activity at human TRPV4 receptor; assay type: functional
Transient receptor potential cation channel subfamily V member 4, sequence (Q9HBA0 whole entry): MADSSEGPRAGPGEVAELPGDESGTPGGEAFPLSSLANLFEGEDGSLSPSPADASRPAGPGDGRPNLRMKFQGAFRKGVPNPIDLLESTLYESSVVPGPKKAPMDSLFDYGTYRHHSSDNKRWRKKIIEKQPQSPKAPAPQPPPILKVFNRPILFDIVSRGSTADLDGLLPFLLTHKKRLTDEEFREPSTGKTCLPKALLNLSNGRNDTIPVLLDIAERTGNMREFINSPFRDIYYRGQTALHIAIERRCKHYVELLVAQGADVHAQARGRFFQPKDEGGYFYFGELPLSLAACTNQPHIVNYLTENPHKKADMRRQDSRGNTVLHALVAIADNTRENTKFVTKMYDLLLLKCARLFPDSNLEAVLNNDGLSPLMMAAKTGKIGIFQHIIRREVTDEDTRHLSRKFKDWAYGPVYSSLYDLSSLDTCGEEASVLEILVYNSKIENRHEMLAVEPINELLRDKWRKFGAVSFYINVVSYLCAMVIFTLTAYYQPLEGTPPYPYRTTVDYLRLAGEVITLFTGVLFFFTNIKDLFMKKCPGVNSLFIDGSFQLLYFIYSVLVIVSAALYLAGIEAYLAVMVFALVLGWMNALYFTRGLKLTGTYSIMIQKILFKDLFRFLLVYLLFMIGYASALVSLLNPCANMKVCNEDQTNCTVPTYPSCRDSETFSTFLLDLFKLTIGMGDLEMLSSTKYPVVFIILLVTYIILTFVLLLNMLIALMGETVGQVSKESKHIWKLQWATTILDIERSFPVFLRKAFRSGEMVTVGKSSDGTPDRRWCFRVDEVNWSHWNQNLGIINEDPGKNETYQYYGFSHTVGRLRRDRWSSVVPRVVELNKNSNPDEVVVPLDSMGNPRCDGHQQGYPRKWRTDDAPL

[11] = target: Transient receptor potential cation channel subfamily M member 8 (Homo sapiens, UniProt Q7Z2W7); assay: Antagonist activity at human TRPM8 receptor; assay type: functional
Transient receptor potential cation channel subfamily M member 8, sequence (Q7Z2W7 whole entry): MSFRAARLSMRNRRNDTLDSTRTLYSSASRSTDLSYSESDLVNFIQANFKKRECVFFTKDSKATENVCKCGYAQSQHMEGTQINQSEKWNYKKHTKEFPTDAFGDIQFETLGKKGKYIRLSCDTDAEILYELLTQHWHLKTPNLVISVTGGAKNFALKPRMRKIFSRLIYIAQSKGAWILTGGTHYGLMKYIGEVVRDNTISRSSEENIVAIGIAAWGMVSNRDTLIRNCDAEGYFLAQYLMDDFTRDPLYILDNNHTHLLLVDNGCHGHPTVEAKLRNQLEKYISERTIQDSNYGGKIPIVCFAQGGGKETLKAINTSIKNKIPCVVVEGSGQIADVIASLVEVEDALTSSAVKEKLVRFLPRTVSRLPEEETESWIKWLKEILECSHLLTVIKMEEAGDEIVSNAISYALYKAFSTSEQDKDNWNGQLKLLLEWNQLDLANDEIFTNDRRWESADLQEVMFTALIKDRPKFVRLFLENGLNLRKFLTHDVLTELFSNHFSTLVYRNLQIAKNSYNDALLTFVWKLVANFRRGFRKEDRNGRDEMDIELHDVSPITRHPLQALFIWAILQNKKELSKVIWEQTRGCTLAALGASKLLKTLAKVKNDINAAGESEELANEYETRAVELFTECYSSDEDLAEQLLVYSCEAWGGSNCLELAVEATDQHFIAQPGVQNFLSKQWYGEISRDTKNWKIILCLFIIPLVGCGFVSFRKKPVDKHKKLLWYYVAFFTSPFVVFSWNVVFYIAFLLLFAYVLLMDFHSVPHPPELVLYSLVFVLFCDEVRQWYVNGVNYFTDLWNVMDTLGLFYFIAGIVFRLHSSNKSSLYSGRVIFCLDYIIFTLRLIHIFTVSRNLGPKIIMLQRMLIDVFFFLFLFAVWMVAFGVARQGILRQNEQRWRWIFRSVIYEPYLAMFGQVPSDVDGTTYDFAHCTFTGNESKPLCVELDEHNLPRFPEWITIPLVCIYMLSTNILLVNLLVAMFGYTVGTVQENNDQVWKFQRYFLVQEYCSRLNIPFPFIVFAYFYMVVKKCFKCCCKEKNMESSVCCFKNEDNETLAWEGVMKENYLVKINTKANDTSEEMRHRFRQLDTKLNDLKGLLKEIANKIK

Rattus norvegicus [12] = assay: Analgesic activity against carrageenan-induced thermal hyperalgesia in Sprague-Dawley rat assessed as paw withdrawal latency at 10 umol/kg, po by hotbox assay; assay type: functional
Rattus norvegicus [13] = assay: Analgesic activity in po dosed rat osteoarthritis model; assay type: functional
[14] = target: Voltage-gated inwardly rectifying potassium channel KCNH2 (Homo sapiens, UniProt Q12809); assay: Inhibition of human ERG
Voltage-gated inwardly rectifying potassium channel KCNH2, sequence (Q12809 whole entry): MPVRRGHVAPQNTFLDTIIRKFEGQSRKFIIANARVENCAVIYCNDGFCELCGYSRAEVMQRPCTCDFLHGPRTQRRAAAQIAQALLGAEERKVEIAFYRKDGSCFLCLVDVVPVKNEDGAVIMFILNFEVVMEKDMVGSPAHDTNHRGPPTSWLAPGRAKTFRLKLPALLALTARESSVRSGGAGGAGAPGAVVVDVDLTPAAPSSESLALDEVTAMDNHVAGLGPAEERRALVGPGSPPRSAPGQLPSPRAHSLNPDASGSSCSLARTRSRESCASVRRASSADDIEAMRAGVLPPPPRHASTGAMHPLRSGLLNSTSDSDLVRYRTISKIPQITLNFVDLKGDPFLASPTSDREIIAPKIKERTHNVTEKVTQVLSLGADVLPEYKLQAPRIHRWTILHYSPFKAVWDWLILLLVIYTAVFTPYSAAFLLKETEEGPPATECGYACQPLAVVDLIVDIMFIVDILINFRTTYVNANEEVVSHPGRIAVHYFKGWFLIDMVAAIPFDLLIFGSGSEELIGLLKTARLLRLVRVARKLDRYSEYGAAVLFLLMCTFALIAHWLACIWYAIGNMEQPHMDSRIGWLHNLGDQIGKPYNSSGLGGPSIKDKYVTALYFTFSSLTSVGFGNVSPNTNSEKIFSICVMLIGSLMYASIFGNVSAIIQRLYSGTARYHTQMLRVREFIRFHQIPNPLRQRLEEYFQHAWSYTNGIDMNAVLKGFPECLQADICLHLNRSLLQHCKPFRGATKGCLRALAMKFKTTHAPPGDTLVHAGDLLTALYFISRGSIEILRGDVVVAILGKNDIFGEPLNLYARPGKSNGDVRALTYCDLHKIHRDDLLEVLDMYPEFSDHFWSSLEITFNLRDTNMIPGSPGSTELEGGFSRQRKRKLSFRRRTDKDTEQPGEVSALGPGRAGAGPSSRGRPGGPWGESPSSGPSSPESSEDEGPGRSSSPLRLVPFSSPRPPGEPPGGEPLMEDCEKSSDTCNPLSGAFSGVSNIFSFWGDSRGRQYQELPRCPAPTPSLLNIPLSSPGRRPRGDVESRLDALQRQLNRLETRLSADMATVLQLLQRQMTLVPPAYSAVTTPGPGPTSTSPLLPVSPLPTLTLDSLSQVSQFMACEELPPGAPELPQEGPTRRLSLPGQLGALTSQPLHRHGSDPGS

[15] = Inhibition of human cytochrom P450; assay type: ADME
Salmonella typhimurium = assay: Mutagenic activity in Salmonella Typhimurium by Ames test; assay type: toxicity, organism-based; conditions: salmonella enterica subsp. enterica serovar typhimurium
Canis familiaris = assay: Cardiotoxicity in anesthetized dog assessed as effect on hemodynamics at 57 times Cmax concentration; conditions: in vivo

SMILES: Oc1ccc2cccc(Nc3ncc(-c4ccc(C(F)(F)F)cc4)o3)c2c1
IC50 [1]: 5 nM

SMILES: OC1CCc2cccc(Nc3nc(-c4ccccc4)co3)c2C1 (stereo unspecified)
IC50 [1]: 864 nM

SMILES: OC1CCc2cccc(Nc3nc(-c4ccc(F)cc4)c(-c4ccc(C(F)(F)F)cc4)o3)c2C1 (stereo unspecified)
IC50 [1]: 1.3 nM
Kp [2]: 0.21

SMILES: FC(F)(F)c1ccc(-c2cnc(Nc3cccc4cnccc34)o2)cc1
IC50 [1]: 229 nM

SMILES: O=C1CCc2cccc(Nc3ncc(-c4ccc(C(F)(F)F)cc4)o3)c2C1
IC50 [1]: 374 nM

SMILES: FC(F)(F)c1ccc(-c2cnc(Nc3cccc4[nH]ncc34)o2)cc1
IC50 [1]: 101 nM

SMILES: CCc1nc(Nc2cccc3c2CC(O)CC3)oc1-c1ccc(C(F)(F)F)cc1 (stereo unspecified)
IC50 [1]: 2.1 nM
Kp [2]: 3.7

SMILES: OC1CCc2cccc(Nc3nc(Br)c(-c4ccc(C(F)(F)F)cc4)o3)c2C1 (stereo unspecified)
IC50 [1]: 9 nM

SMILES: CN(c1ncc(-c2ccc(C(F)(F)F)cc2)o1)c1cccc2c1CC(O)CC2 (stereo unspecified)
IC50 [1]: 277 nM

SMILES: NC1CCc2cccc(Nc3ncc(-c4ccc(C(F)(F)F)cc4)o3)c2C1 (stereo unspecified)
IC50 [1]: 327 nM

SMILES: CC(C)c1nc(Nc2cccc3c2CC(O)CC3)oc1-c1ccc(C(F)(F)F)cc1 (stereo unspecified)
IC50 [1]: 114 nM

SMILES: Cc1nc(Nc2cccc3c2C[C@@H](O)CC3)oc1-c1ccc(C(F)(F)F)cc1
Kp [2]: 3
Vd [3]: 12 L/kg
clearance [4]: 73.3 mL/min/kg
half-life [5]: 1.9 h
Cmax [6]: 20 ng/mL
bioavailability [7]: 7%

SMILES: CC1(O)CCc2cccc(Nc3ncc(-c4ccc(C(F)(F)F)cc4)o3)c2C1 (stereo unspecified)
IC50 [1]: 840 nM

SMILES: OC1CCc2cccc(Nc3ncc(Cc4ccccc4)o3)c2C1 (stereo unspecified)
IC50 [1]: 1820 nM

SMILES: Cc1nc(Nc2cccc3c2CC(O)CC3)oc1-c1ccc(C(F)(F)F)cc1 (stereo unspecified)
Kp [2]: 3
Vd [3]: 10 L/kg
clearance [4]: 40 mL/min/kg
half-life [5]: 2.8 h
Cmax [6]: 96 ng/mL
bioavailability [7]: 33%

SMILES: N#Cc1ccc(-c2nc(Nc3cccc4c3CC(O)CC4)oc2-c2ccc(C(F)(F)F)cc2)cc1 (stereo unspecified)
IC50 [1]: 2 nM
Kp [2]: 0.13

SMILES: Cc1nc(Nc2cccc3c2C[C@H](O)CC3)oc1-c1ccc(C(F)(F)F)cc1
Kp [2]: 3
Vd [3]: 6.8 L/kg
clearance [4]: 20 mL/min/kg
half-life [5]: 3.8 h
Cmax [6]: 130 ng/mL
bioavailability [7]: 52%
IC50 [8]: 37000 nM
IC50 [9]: > 100000 nM
IC50 [10]: > 100000 nM
IC50 [11]: 44000 nM
Activity (Rattus norvegicus [12]): 52%
ED50 (Rattus norvegicus [13]): 14 µmol/kg
inhibition (INH) [14]: Not Active
inhibition (INH) [15]: Not Active
Activity (Salmonella typhimurium): Non-toxic
Activity (Canis familiaris): Non-toxic

SMILES: COC1CCc2cccc(Nc3ncc(-c4ccc(C(F)(F)F)cc4)o3)c2C1 (stereo unspecified)
IC50 [1]: 150 nM

SMILES: Cc1ccccc1-c1cnc(Nc2cccc3c2CC(O)CC3)o1 (stereo unspecified)
IC50 [1]: 416 nM

Further lines, results first:

IC50 [1]: 81 nM
SMILES: COc1ccc(-c2cnc(Nc3cccc4c3CC(O)CC4)o2)cc1 (stereo unspecified)

IC50 [1]: 8.3 nM
Vd [3]: 5.4 L/kg
clearance [4]: 85 mL/min/kg
half-life [5]: 0.7 h
Cmax [6]: 23 ng/mL
bioavailability [7]: 5%
SMILES: OC1CCc2cccc(Nc3ncc(-c4ccc(C(F)(F)F)cc4)o3)c2C1 (stereo unspecified)

IC50 [1]: 157 nM
SMILES: Cc1cccc(-c2cnc(Nc3cccc4c3CC(O)CC4)o2)c1 (stereo unspecified)

IC50 [1]: 26 nM
SMILES: CC(C)(C)c1ccc(-c2cnc(Nc3cccc4c3CC(O)CC4)o2)cc1 (stereo unspecified)

IC50 [1]: 120 nM
SMILES: OC1CCc2c(cccc2Nc2ncc(-c3ccc(C(F)(F)F)cc3)o2)C1 (stereo unspecified)

IC50 [1]: 62 nM
SMILES: Cc1ccc(-c2cnc(Nc3cccc4c3CC(O)CC4)o2)cc1 (stereo unspecified)

IC50 [1]: 187 nM
SMILES: OC1CCc2cccc(Nc3ncc(-c4ccccc4)o3)c2C1 (stereo unspecified)

IC50 [1]: 15 nM
SMILES: OC1CCc2cccc(Nc3ncc(-c4ccc(Cl)cc4)o3)c2C1 (stereo unspecified)

IC50 [1]: 101 nM
SMILES: OC1CCc2cccc(Nc3ncc(-c4ccc(N5CCCC5)cc4)o3)c2C1 (stereo unspecified)
